ChEMBL document CHEMBL2380270, “Radiosynthesis and first evaluation in mice of [(18)F]NS14490 for molecular imaging of α7 nicotinic acetylcholine receptors” (Bioorg Med Chem, 2013)

Experiments:
[1] = test system: Zone of skin; assay: Biodistribution in CD1 mouse skin at 200 to 300 kBq, iv measured at 15 mins by gamma counting analysis; type: ADME, organism-based; details: in vivo, 0.25 h
Outline: (§1)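 Female CD-1 mice received 200–300 kBq [18F]radiotracer intravenously. Blood and urine were sampled under anaesthesia, then mice were killed by cervical dislocation at 5, 15, 30 or 60 min p.i. (n = 3; control at 60 min n = 7). Organs were removed and weighed, activity was gamma-counted, and uptake was expressed as % injected dose per g wet tissue.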

[2] = test system: Mus musculus; assay: Biodistribution in CD1 mouse large intestine at 200 to 300 kBq, iv measured at 30 mins by gamma counting analysis; type: ADME, organism-based; details: in vivo, 0.5 h
Outline: (§2)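 Female CD-1 mice, 200–300 kBq radiotracer given iv, n = 3 per time point. Animals anaesthetised for blood and urine sampling, then killed by cervical dislocation at 5, 15, 30 or 60 min p.i. Organs removed, weighed and gamma-counted; uptake expressed as % injected dose per g wet tissue.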

[3] = test system: Pancreas; assay: Biodistribution in CD1 mouse pancreas at 200 to 300 kBq, iv measured at 60 mins by gamma counting analysis in presence of SSR180711; type: ADME, organism-based; details: in vivo, 1 h
Outline: (§3)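 Blocking design in female CD-1 mice, n = 7 per group. The blocker was given at 10 mg kg^-1 i.p. in 0.9% saline 10 min before i.v. 200–300 kBq [18F]radiotracer. Mice were killed at 60 min p.i. and organs weighed and gamma-counted as % ID per g wet weight. Blocked groups were compared with controls by two-tailed independent Student's t test.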

[4] = test system: Femur; assay: Biodistribution in CD1 mouse femur at 200 to 300 kBq, iv measured at 15 mins by gamma counting analysis; type: ADME, organism-based; details: in vivo, 0.25 h; outline: as §2
[5] = test system: Muscle tissue; assay: Biodistribution in CD1 mouse muscle at 200 to 300 kBq, iv measured at 60 mins by gamma counting analysis in presence of SSR180711; type: ADME, organism-based; details: in vivo, 1 h; outline: as §3
[6] = test system: Blood; assay: Biodistribution in CD1 mouse blood at 200 to 300 kBq, iv measured at 60 mins by gamma counting analysis; type: ADME, organism-based; details: in vivo, 1 h; outline: as §2
[7] = test system: Lung; assay: Biodistribution in CD1 mouse lung at 200 to 300 kBq, iv measured at 5 mins by gamma counting analysis; type: ADME, organism-based; details: in vivo; outline: as §1
[8] = test system: Zone of skin; assay: Biodistribution in CD1 mouse skin at 200 to 300 kBq, iv measured at 5 mins by gamma counting analysis; type: ADME, organism-based; details: in vivo; outline: as §1
[9] = test system: Blood; assay: Biodistribution in CD1 mouse blood at 200 to 300 kBq, iv measured at 60 mins by gamma counting analysis in presence of SSR180711; type: ADME, organism-based; details: in vivo, 1 h
Outline: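 Blocking study in female CD-1 mice, n = 7 per blocker, with a matching control group. SSR180711 or NS6740 given at 10 mg kg⁻¹ ip in 0.9% saline 10 min before iv radiotracer (200–300 kBq). Organs taken at 60 min p.i., weighed and gamma-counted; uptake as % ID per g wet weight. Compared with control by two-tailed independent Student's t test.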

[10] = test system: Zone of skin; assay: Biodistribution in CD1 mouse skin at 200 to 300 kBq, iv measured at 60 mins by gamma counting analysis in presence of SSR180711; type: ADME, organism-based; details: in vivo, 1 h; outline: as §3
[11] = test system: Stomach; assay: Biodistribution in CD1 mouse stomach at 200 to 300 kBq, iv measured at 15 mins by gamma counting analysis; type: ADME, organism-based; details: in vivo, 0.25 h; outline: as §1
[12] = test system: Heart; assay: Biodistribution in CD1 mouse heart at 200 to 300 kBq, iv measured at 60 mins by gamma counting analysis; type: ADME, organism-based; details: in vivo, 1 h; outline: as §2
[13] = Biodistribution in CD1 mouse urine at 200 to 300 kBq, iv measured at 60 mins by gamma counting analysis in presence of SSR180711; type: ADME, organism-based; details: in vivo, 1 h
Outline: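 Female CD-1 mice given 200–300 kBq tracer intravenously. Animals anaesthetised for blood and urine sampling, then killed by cervical dislocation at 5, 15, 30 or 60 min (n = 3 per time; n = 7 at 60 min). Organs removed and weighed, activity gamma-counted, expressed as % injected dose per g wet weight. Blocking arm: 10 mg/kg i.p. in 0.9% saline, 10 min before tracer; two-tailed unpaired t test versus control.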

[14] = test system: Muscle tissue; assay: Biodistribution in CD1 mouse muscle at 200 to 300 kBq, iv measured at 30 mins by gamma counting analysis; type: ADME, organism-based; details: in vivo, 0.5 h; outline: as §1
[15] = test system: Liver; assay: Biodistribution in CD1 mouse liver at 200 to 300 kBq, iv measured at 30 mins by gamma counting analysis; type: ADME, organism-based; details: in vivo, 0.5 h; outline: as §1
[16] = test system: Lung; assay: Biodistribution in CD1 mouse lung at 200 to 300 kBq, iv measured at 15 mins by gamma counting analysis; type: ADME, organism-based; details: in vivo, 0.25 h; outline: as §1
[17] = test system: Pancreas; assay: Biodistribution in CD1 mouse pancreas at 200 to 300 kBq, iv measured at 30 mins by gamma counting analysis; type: ADME, organism-based; details: in vivo, 0.5 h; outline: as §1
[18] = test system: Lung; assay: Biodistribution in CD1 mouse lung at 200 to 300 kBq, iv measured at 60 mins by gamma counting analysis in presence of SSR180711; type: ADME, organism-based; details: in vivo, 1 h; outline: as §3
[19] = test system: Muscle tissue; assay: Biodistribution in CD1 mouse muscle at 200 to 300 kBq, iv measured at 15 mins by gamma counting analysis; type: ADME, organism-based; details: in vivo, 0.25 h; outline: as §1
[20] = test system: Kidney; assay: Biodistribution in CD1 mouse kidney at 200 to 300 kBq, iv measured at 15 mins by gamma counting analysis; type: ADME, organism-based; details: in vivo, 0.25 h; outline: as §2
[21] = test system: Femur; assay: Biodistribution in CD1 mouse femur at 200 to 300 kBq, iv measured at 60 mins by gamma counting analysis; type: ADME, organism-based; details: in vivo, 1 h; outline: as §2
[22] = test system: Zone of skin; assay: Biodistribution in CD1 mouse skin at 200 to 300 kBq, iv measured at 60 mins by gamma counting analysis; type: ADME, organism-based; details: in vivo, 1 h; outline: as §1
[23] = test system: Kidney; assay: Biodistribution in CD1 mouse kidney at 200 to 300 kBq, iv measured at 5 mins by gamma counting analysis; type: ADME, organism-based; details: in vivo; outline: as §2
[24] = test system: Mus musculus; assay: Biodistribution in CD1 mouse small intestine at 200 to 300 kBq, iv measured at 15 mins by gamma counting analysis; type: ADME, organism-based; details: in vivo, 0.25 h; outline: as §1
[25] = test system: Mus musculus; assay: Biodistribution in CD1 mouse small intestine at 200 to 300 kBq, iv measured at 30 mins by gamma counting analysis; type: ADME, organism-based; details: in vivo, 0.5 h; outline: as §1
[26] = test system: Spleen; assay: Biodistribution in CD1 mouse spleen at 200 to 300 kBq, iv measured at 60 mins by gamma counting analysis; type: ADME, organism-based; details: in vivo, 1 h; outline: as §1
[27] = test system: Mus musculus; assay: Biodistribution in CD1 mouse large intestine at 200 to 300 kBq, iv measured at 5 mins by gamma counting analysis; type: ADME, organism-based; details: in vivo; outline: as §2
[28] = test system: Spleen; assay: Biodistribution in CD1 mouse spleen at 200 to 300 kBq, iv measured at 15 mins by gamma counting analysis; type: ADME, organism-based; details: in vivo, 0.25 h; outline: as §1
[29] = test system: Spleen; assay: Biodistribution in CD1 mouse spleen at 200 to 300 kBq, iv measured at 5 mins by gamma counting analysis; type: ADME, organism-based; details: in vivo; outline: as §1
[30] = test system: Heart; assay: Biodistribution in CD1 mouse heart at 200 to 300 kBq, iv measured at 30 mins by gamma counting analysis; type: ADME, organism-based; details: in vivo, 0.5 h; outline: as §2
[31] = test system: Brain; assay: Biodistribution in CD1 mouse brain at 200 to 300 kBq, iv measured at 30 mins by gamma counting analysis; type: ADME, organism-based; details: in vivo, 0.5 h; outline: as §2
[32] = test system: Urinary bladder; assay: Biodistribution in CD1 mouse bladder at 200 to 300 kBq, iv measured at 5 mins by gamma counting analysis; type: ADME, organism-based; details: in vivo; outline: as §2
[33] = test system: Mus musculus; assay: Biodistribution in CD1 mouse adrenal at 200 to 300 kBq, iv measured at 60 mins by gamma counting analysis; type: ADME, organism-based, Adrenal gland; details: in vivo, 1 h; outline: as §2

Question: For `O=C(Oc1ccc(Br)cc1)N1CCN2CCC1CC2` [SSR180711], which Drug uptake [1] is on record?
Answer: 1.4 % ID/g

Question: What about the Drug uptake [2] of the same compound?
Answer: 2.7 % ID/g

Question: And the Drug uptake [3]?
Answer: 2.96 % ID/g

Question: What about the Drug uptake [4] of the same compound?
Answer: 2.15 % ID/g

Question: And the Drug uptake [5]?
Answer: 1.02 % ID/g

Question: What about the Drug uptake [6] of the same compound?
Answer: 0.78 % ID/g

Question: And the Drug uptake [7]?
Answer: 8.48 % ID/g

Question: What about the Drug uptake [8] of the same compound?
Answer: 0.81 % ID/g

Question: And the Drug uptake [9]?
Answer: 0.78 % ID/g

Question: What about the Drug uptake [10] of the same compound?
Answer: 2.04 % ID/g

Question: What about the Drug uptake [11] of the same compound?
Answer: 5.45 % ID/g

Question: And the Drug uptake [12]?
Answer: 1.84 % ID/g

Question: And the Drug uptake [13]?
Answer: 270 % ID/g

Question: And the Drug uptake [14]?
Answer: 1.26 % ID/g

Question: What about the Drug uptake [15] of the same compound?
Answer: 8.51 % ID/g

Question: What about the Drug uptake [16] of the same compound?
Answer: 10.8 % ID/g

Question: What about the Drug uptake [17] of the same compound?
Answer: 4.2 % ID/g

Question: What about the Drug uptake [18] of the same compound?
Answer: 4.41 % ID/g

Question: What about the Drug uptake [19] of the same compound?
Answer: 1.88 % ID/g

Question: And the Drug uptake [20]?
Answer: 10.6 % ID/g

Question: And the Drug uptake [21]?
Answer: 2.09 % ID/g

Question: And the Drug uptake [22]?
Answer: 1.94 % ID/g

Question: And the Drug uptake [23]?
Answer: 10.6 % ID/g

Question: And the Drug uptake [24]?
Answer: 6.72 % ID/g

Question: And the Drug uptake [25]?
Answer: 11 % ID/g

Question: And the Drug uptake [26]?
Answer: 7.46 % ID/g

Question: What about the Drug uptake [27] of the same compound?
Answer: 1.36 % ID/g

Question: What about the Drug uptake [28] of the same compound?
Answer: 8.23 % ID/g

Question: What about the Drug uptake [29] of the same compound?
Answer: 4.22 % ID/g

Question: What about the Drug uptake [30] of the same compound?
Answer: 2.41 % ID/g

Question: And the Drug uptake [31]?
Answer: 0.18 % ID/g

Question: What about the Drug uptake [32] of the same compound?
Answer: 1.27 % ID/g

Question: What about the Drug uptake [33] of the same compound?
Answer: 3.01 % ID/g
